Test system: MS2 coat protein
Experiment: apparent Kd, MS2 coat protein; higher = weaker binding; RNA-MaP array; FMN 200 µM where present
Summary of the method: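 Two titrations, one without ligand and one with constant ligand, were run with SNAP-549-labelled MS2 coat protein from 0.7 or 1.5 nM, doubling to 3 µM. The targets were designs transcribed by stalled E. coli RNA polymerase on Illumina sequencing-chip clusters, in 100 mM Tris-HCl pH 7.5, 80 mM KCl, 4 mM MgCl2, BSA, DTT, yeast tRNA and Tween-20. The apparent Kd is the median of filtered per-cluster binding-curve fits, with green signal normalised to red-channel RNA signal and control-cluster median Fmax.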

[1] = designed as: OFF switch for flavin mononucleotide, no ligand
[2] = ligand present: flavin mononucleotide, designed as: OFF switch for flavin mononucleotide
[3] = designed as: ON switch for flavin mononucleotide, no ligand
[4] = ligand present: flavin mononucleotide, designed as: ON switch for flavin mononucleotide

| Sequence | apparent Kd [1] [nM] | apparent Kd [2] [nM] | apparent Kd [3] [nM] | apparent Kd [4] [nM] |
| --- | --- | --- | --- | --- |
| UUUCAGUCAGGAUAUCGUUAAUUUAAUUGUUUGUUUUAGUUCGAGAAGGGACAUGAGGAUCACCCAUGUACUUU | 20 | 20 | – | – |
| AACGAGGCAGGAUAUACAUGAGGAUCACCCAUGUGCUUGCAUGGCGUGGGAAGUCAUCGUAGAAGGGCCAUGCC | 154 | 74.2 | – | – |
| UUAUUUAGGUAGGAUAUCGAUACUAAUUAUUAUCGAGAAGGGUCUACAUGAGGAUCACCCAUGUUAGCAUGUUU | 28 | 27.7 | – | – |
| CGUAGUCCGUAGAAGGGUGACAUGAGGAUCACCCAUGUGCGAGCCGAGGGAGUCAGCGGCUCGCCACAGGAUAUACGGAGCACG | – | – | 44.5 | 52.9 |
| GGAUAGGACAGAGGAUAUACGUGGUAGAGAUACUAGCAAAAUUUCCUCACAUGAGGAUCACCCAUGUAGAAGGCUGUCCUAUCG | 532 | 19.1 | – | – |
| GCCAUGUUAGGAUAUGCCAUUAUACUGCUGGGUAUAGAUUGGUAGAAGGAACAUGAGGAUCACCCAUGUUCGGG | 83.9 | 178 | – | – |
| GAGUAGUAAGGAUAUGUCUCUGGUGGCUACGGUCACUAGAGGCAGAAGGUACAUGAGGAUCACCCAUGUUUUUU | 17.2 | 19.3 | – | – |
| AAAACACGCGAGAAGGAGGCCUGAUCCUCCACAUGAGGAUCACCCAUGUGCCUAGGAUAUCGCAACCUUUCAGGUUACACCUGG | 70 | 10.2 | – | – |
| UGCUUCGUGUAAGGAUAUGCUGCCGUUUCGGCUGCAGAAGGUACUAUAAUACAUGAGGAUCACCCAUGUCUCUCGCUUUGCGGG | – | – | 55.9 | 26.6 |
| GUCAGCUCGUGAGGAUAUACAACACUGCUUCGGCAGUGUAUUAAGAUCACAUGAGGAUCACCCAUGUAGAAGGCACGAGCUUAU | 13.5 | 233 | – | – |
| AGAAACUACGAGAAGGACAUGUGGUCAAAACGAAACAUGAGGAUCACCCAUGUAGGAUAUCGUAGUUUCAGGAUCGUGAGAUCA | 265 | 429 | – | – |
| GAGAGAGGGUGAGGAUAUUUAGUGAUAAUGAUAAAAGAAGGCACAGACAUGAGGAUCACCCAUGUGGGAAUAAUCCAGAGAGAG | – | – | 305 | 288 |
| UUUUUAUGAGAGAAGGAGGACUUCAUGAGGAUCACCCAUGUGUUAGUACUUAGGAUAUUUAAUAACAUGAGGAUCACCCAUGUC | – | – | 51.1 | 48.6 |
| GAGGUAUUCGUAGGAUAUCCGUCGCCACCGUGUGGAGAAGGACGAACAUGAGGAUCACCCAUGUAUCAUGGUGUGGACGCUUUC | 71.5 | 82.8 | – | – |
| AAAUAAGUUGCAGGAUAUUAUUUUUAAUAAAUAUAAGAAGGGCAACAAACCUCACAUGAGGAUCACCCAUGUACCCAUGCAUCU | 97.8 | 38.4 | – | – |
| CACAGGGAUUCAGGAUAUAUUAGCCGAGGCCGCGUAGAAGGGAAAUCCUGACAUGAGGAUCACCCAUGUCGACCCGCCUUCCAC | – | – | 24.2 | 25.3 |
| GCGUUGUACGAGAAGGCCAAUACAUGAGGAUCACCCAUGUUAAGUUGUUUUGGAGGAUAUCGAUCACAUUCAAUAAUGCAACGC | 6.71 | 5.77 | – | – |
| AGUACUCAAAGAGUACGCAUACGCACAUGAGGAUCACCCAUGUAGGAUAUGCUACUCAAAGAGUAGUAGAAGGACAUAUACCUC | 4.31 | 4.46 | – | – |
| GUCUCGAUGUAGAAGGCCGCGUCCGGCUCACGCGGAGGAUAUACAUGAGGAUCACCCAUGUGUCUGUGGCUAAUAUGGUACGGA | 41.8 | 234 | – | – |
| GUAGCUAUCGGAGGAUAUUCAUACUGGAAACGGACAUGAGGAUCACCCAUGUGGCGAAAGCCUUGGGAGAAGGCUGAUAGCUAC | – | – | 139 | 7.72 |
| AUCAGCUCGUCAGGAUAUACGUCACUGCGUCAGCAGUGUGGUAAGAUCACAUGAGGAUCACCCAUGUAGAAGGGACGCGCUGAU | 13.3 | 226 | – | – |
| GUAGAGUAAGGAUAUGCUGAAUAGGAUAGAAUGGUUAGAAAGUAGAAGGUACAUGAGGAUCACCCAUGUAAUGU | 24.9 | 25.7 | – | – |
| GUGUACGGAGGAUAUGCUGGAAUCUAGCGAAGCUAGGUUCCACAUGAGGAUCACCCAUGUAGAAGGUCGUACAC | 39.3 | 16.1 | – | – |
| UCUGCUCGAGGAUAUACAUGAGGAUCACCCAUGUAACCCAGAAGCAUGGCCUCAGGAUGUAGAAGGCGACGCUA | 17.3 | 37.5 | – | – |

| Sequence | apparent Kd [1] [nM] | apparent Kd [2] [nM] | apparent Kd [3] [nM] | apparent Kd [4] [nM] |
| --- | --- | --- | --- | --- |
| GACUUGUUAGGAUAUCUUACAUUUGCAUCAUAGCAACCAUUGGAGAAGGGACAUGAGGAUCACCCAUGUUUGGA | 31.6 | 31 | – | – |
| CCUGCCAGGACAGGAUAUCUGAGCUGGGACAUGUCUUUUAAGGACAUGAGGAUCACCCAUGUUCAAGAGAAGGGUCAAGGGCGU | 401 | 210 | – | – |
| UAUUCACAUGAGGAUCACCCAUGUAGAAGGCCGAGCCUGGCCACGGUUACAAGCCGUGGAGAGCCGGAGGAUAUACAGCUGGUG | 140 | 27.8 | – | – |
| AGUUUUGUACAUGAGGAUCACCCAUGUUAAUAUGUGGUAGUCAGAAGGCAUUGAUAGAGUUUUAAUGAGGAUAUGAAUAUUCUG | – | – | 31.8 | 32.3 |
| AUAAAACAUGAGGAUCACCCAUGUCAGGAUAUACGAUAUUAAAUUUAAUAUAUUUAUAGUAGAAGGGACAAAUA | 50.4 | 55 | – | – |
| AAAAUCUAUAGAGGAUAUCGUUCUUAAAGAGAAUGAGAAGGCUAACAAUCAUGAGGACAUGAGGAUCACCCAUGUUGUGACCAU | – | – | 19.1 | 9.71 |
| GGUUGGCGAGGAUAUACAUGAGGAUCACCCAUGUGGUCCUGCGAUAGAAUCGCCCUUUGUAGAAGGCGCGGGUC | 67 | 55.2 | – | – |
| UGAUCUUUUGUUAGGAUAUGCUGUUUUUUUUUACAGCAGAAGGGACAUGAGGAUCACCCAUGUCUUGUCAUAAA | 11.3 | 18.6 | – | – |
| UACCACGUUUGAUUAGGCGUGACAUGAGGAUCACCCAUGUGUCAGGAUAUACAUGGGCGGGCCCAGUAGAAGGGACUUAAUAGC | – | – | 327 | 65.1 |
| AAGCUCGUGUGAGGAUAUGCCGCCGUUUCGGCUGCAGAAGGUGCUACGUUACAUGAGGAUCACCCAUGUCUCUGUUGUUUCGUC | – | – | 29.9 | 24.8 |
| UAGUAUAAGGGCAUUAAACAUGAGGAUCACCCAUGUACGUUAGAGGAUAUGCAUUACAGUUGAAAGUAGAAGGUUAGAGAAGGG | 45.6 | 50.1 | – | – |
| UUAAUUAUACAAGGAUAUCUAUUGUUCUUUCGACAUACAUGAGGAUCACCCAUGUUAAUAUAUAUAGAGAAGGUGUAUUUUCAG | – | – | 42.2 | 26.3 |
| ACUGCCCGAGAGAAGGGAACAUGAGGAUCACCCAUGUUACCUCACCUGGUGACGGAACUCCAAGUUCAGGAUAUCUCGAACGGU | 5.23 | 6.51 | – | – |
| GUAGAGUAAGGAUAUGUAGAAUAGGAUAGAAUGGUUAGAAUGCAGAAGGUACAUGAGGAUCACCCAUGUAAUGU | 22.1 | 21.1 | – | – |
| UUUUUGUCAGGAUAUGACUAGAUGCACGUUAGUGUAUUUACUUAGAAGGGACAUGAGGAUCACCCAUGUAUUCC | 30.7 | 26.7 | – | – |
| UGUGCGUAUGUGAGGAUAUGCUGGUCCUUGGAUCGGCAGAAGGCACAUGAGGAUCACCCAUGUGGUGUCGUUCA | 264 | 27.2 | – | – |
| AGAUCACAUGAGGAUCACCCAUGUGAGGAUAUGAUACUAUGUACUUCGGUACAUAGUAUCAGAAGGCAUGUGAA | 43.5 | 41.1 | – | – |
| AGAGCCUCGUGAGGAUAUACAUGAGGAUCACCCAUGUAAAUGAAUGAACGGUGGAAACACCGAAUGUAGAAGGCACGAGGCUCA | 37.9 | 223 | – | – |
| ACCGUAUGAACAUGAGGAUCACCCAUGUAUCCGAAAGGGAAUGAGGAUAUCGAUAGCAAAGCUAUCGAGAAGGCAUGGGACGGU | – | – | 460 | 434 |
| GUAUUUAUAUAAGGAUAUAAGUCUAGGACAUGAGGAUCACCCAUGUGUGUCUUAGAAGGUAUAUGGGUAAUACUGUUACAGUAA | – | – | 226 | 112 |
| UUAUGCUGAGAGAAGGUUCAAACUACAUAUUGCAUACAUGAGGAUCACCCAUGUUGGUGAAUAAGAAAGGAUAUUUUACUGUAU | 86.6 | 63.1 | – | – |
| GGAUCGUAUGUCAGGAUAUACCACUGGAUACAGUGGUAGAAGGGACAUGAGGAUCACCCAUGUGUUAUCGAUCC | 58.9 | 124 | – | – |
| AAGCACAGAGGAUAUACAUGGGUGAUAAAAAUCAUGUAAAAACAUGAGGAUCACCCAUGUAGAAGGCUGUGCAA | 22 | 23.1 | – | – |
| UGUUACUAGUAAGGAUAUACUAGCGAUAAGCUAGUAGAAGGUACAGUCUUUUGUAUAUCAUGUUUACAUGAGGAUCACCCAUGU | – | – | 9.09 | 7.49 |
